For five compounds, Activity, inhibition and IC50 results are on record in ChEMBL document CHEMBL4041479, “Piperlongumine (piplartine) and analogues: Antiproliferative microtubule-destabilising agents” (Eur J Med Chem, 2017).

In series [1] the test system is MCF7. Kind of series: Induction of reactive oxygen species generation in human MCF7 cells assessed as decrease in cell viability at 10 uM in presence of N-acetyl cysteine after 48 hrs by alamarBlue assay. Type of series: functional, cell-based. In short, it runs like this: (§1)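 MCF-7 cells were seeded at 2.5×10^4 cells/mL and left to adhere. They were pre-treated 1 h with N-acetyl cysteine (1 mM) or Trolox (100 μM), then exposed to test agents for 48 h. Viability was measured by alamarBlue fluorescence as % of ethanol vehicle control. Mean of three independent experiments.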

Series [2] deals with MCF7. Kind of series: Induction of reactive oxygen species generation in human MCF7 cells assessed as decrease in cell viability at 0.1 to 10 uM in presence of N-acetyl cysteine after 48 hrs by alamarBlue assay. Type of series: functional, cell-based. Summed up: as §1
The species entered for series [3] is Homo sapiens. Kind of series: Binding affinity to colchicine-binding site of beta tubulin in human HT-29 cells assessed as inhibition of formation of protein-N,N'-Ethylene-bis(iodoacetamide) adduct at 10 uM after 2 hrs by Western blot method. Type of series: cell-based. Summed up: (§2)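 MCF-7 or HT-29 cells were exposed to test agent or ethanol vehicle (0.1% v/v) for 2 h, with MCF-7 seeded at 1×10^6 cells/well overnight beforehand. Selected samples then received N,N'-ethylene-bis(iodoacetamide) for a further 1.5 h. Cells were washed in cold PBS, lysed in Laemmli buffer and run on SDS-PAGE. Three independent experiments.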

The test system of series [4] is MCF7. Nature of the series: Induction of reactive oxygen species generation in human MCF7 cells assessed as decrease in cell viability at 100 nM in presence of N-acetyl cysteine after 48 hrs by alamarBlue assay. Type of series: functional, cell-based. In short, it runs like this:
as §1
Background: Alamar Blue is a resazurin reagent that responds to reducing activity.

Series [5] is filed under the species Homo sapiens. Kind of series: Disruption of microtubule network in human MCF7 cells at 100 nM after 16 hrs by immunofluorescence analysis. Type of series: cell-based. In short, it runs like this:
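MCF-7 cells were seeded at 1×10^5 cells/mL on chamber slides and treated for 16 h (vehicle 1% ethanol). Cells were fixed 20 min in 4% paraformaldehyde, permeabilised in 0.5% Triton X-100 and blocked in 5% BSA/PBST. Staining used anti-α-tubulin–FITC (DM1A) for 2 h at rt, then Alexa Fluor 488 for 1 h, with DAPI counterstain. Imaging was by confocal microscopy; three independent experiments.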

The species named for series [6] is Homo sapiens. Kind of series: Binding affinity to colchicine-binding site of beta tubulin in human MCF7 cells assessed as inhibition of formation of protein-N,N'-Ethylene-bis(iodoacetamide) adduct at 10 uM after 2 hrs by Western blot method. It is filed as cell-based. In short, it runs like this:
as §2
(Immunoblotting shows a protein as a band on a membrane.)

Series [7] concerns MCF-10A. Kind of series: Cytotoxicity in human MCF10A cells at 5 uM at 24 hrs by alamarBlue assay. Type of series: cell-based.
Series [8] deals with MCF-10A. Kind of series: Cytotoxicity in human MCF10A cells at 5 uM at 48 hrs by alamarBlue assay. Type of series: cell-based.
In series [9] the test system is MCF-10A. Nature of the series: Cytotoxicity in human MCF10A cells at 1 uM after 24 to 48 hrs by alamarBlue assay. Type of series: cell-based.
In series [10] the test system is MCF7. Kind of series: Antiproliferative activity in human MCF7 cells assessed as cell viability after 48 hrs by alamarBlue assay. Type of series: functional, cell-based. The note with it: MCF7, 48 h. In short, it runs like this:
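Cells were seeded at 2.5×10^4 cells/mL and treated after 24 h with vehicle (0.1% v/v ethanol) or a dose range (0.1–20 μM) for 48 h at 37 °C in 5% CO2. Media-only blanks were subtracted, and viability is given as % of vehicle. Sextuplicate wells, three independent experiments.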

The species named for series [11] is Homo sapiens. Kind of series: Induction of tubulin depolymerization in human Jurkat cells at 1 uM after 4 hrs by Western blot method. It is filed as cell-based. Summed up:
(§3)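 MCF-7 (1×10^6/well) or Jurkat cells were treated for 4 h with 1–20 μM or 0.1% ethanol. Cells were lysed in microtubule-preserving buffer (0.1 M PIPES pH 6.9, 2 M glycerol, 5 mM MgCl2, 2 mM EGTA, 0.5% Triton X-100, 4 μM paclitaxel) and centrifuged at 20,000g for 45 min. Soluble (supernatant) and polymer (pellet) fractions, 30 μg protein each, were immunoblotted for α-tubulin with a GAPDH loading control. Three experiments.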

For series [12], the species on record is Homo sapiens. Kind of series: Induction of tubulin depolymerization in human MCF7 cells at 1 uM after 4 hrs by Western blot method. It is filed as cell-based. Summed up: as §3

Calls of active or inactive are those of the source. The rule behind the calls is not given here. A value given as a limit tells only on which side of the number the result lay.

With `COc1ccc(/C=C(\C)C(=O)c2cc(OC)c(OC)c(OC)c2)cc1O`, the outcome in series [1] was inactive.
On to `COc1ccc(/C=C\c2cc(OC)c(OC)c(OC)c2)cc1O`, for which the result in series [2] and in [4] was inactive. Further, the inhibition result in series [3] and in [6] was “Active” throughout. Besides, in [5], the result was Active.
For the compound `COc1ccc(OC)c(C(=O)/C(C)=C/c2ccc(N(C)C)cc2)c1`, the result in [1] was inactive.
The IC50 is the midpoint of a concentration-inhibition curve. Take `COc1cccc(/C=C/C(=O)N2CCC=CC2=O)c1`: the Activity in series [7] was > 90%; in series [8], > 80%; in series [9], “Non-Toxic”. The IC50 in series [10] is 7.5 µM.
Take `CC(=O)O[C@H]1C(=O)[C@@]2(C)[C@H]([C@H](OC(=O)c3ccccc3)[C@]3(O)C[C@H](OC(=O)[C@H](O)[C@@H](NC(=O)c4ccccc4)c4ccccc4)C(C)=C1C3(C)C)[C@]1(OC(C)=O)CO[C@@H]1C[C@@H]2O`: the result in series [11] and in series [12] was inactive.
